Published values gathered from unrelated publications.
Target: High affinity nerve growth factor receptor (NTRK1, Homo sapiens, UniProt P04629)

Compound | test | setting | inhibition [%]
O=C(Nc1ccccc1)Nc1cccc(C(=O)Nc2ccc3[nH]ncc3c2)c1 | enzyme activity, inhibitor, FRET | 1 µM | 33.2
CNC(=O)c1ccccc1Nc1cc(Nc2ccc(N3CCOCC3)cc2OC)ncc1C(F)(F)F | enzyme activity, inhibitor | 1 µM | > 50
COc1cc(C)c(Sc2cnc(NC(=O)c3ccc(N4CCN(CCCCCCCNC(=O)COc5cccc6c5C(=O)N(C5CCC(=O)NC5=O)C6=O)CC4)cc3)s2)cc1C(=O)N1CCN(C(C)=O)CC1 (stereo not shown) | binding | 1 µM | > 90
CNC(=O)c1cc2c(Oc3ccc(NC(=O)C4(C(=O)Nc5ccc(F)cc5)CC4)cc3)ccnc2cc1OC | enzyme activity, inhibitor, radiometric | 1 µM | 99
CCN(CC)CCNC(=O)c1c(C)[nH]c(/C=C2\C(=O)Nc3ccc(F)cc32)c1C | enzyme activity, inhibitor | 0.3 µM | 91
COc1cc2nccc(Oc3ccc(NC(=O)c4c5n(n(-c6ccc(F)cc6)c4=O)CCCC5)cc3)c2cc1OC | enzyme activity, inhibitor | 0.1 µM | 63
Cc1ccc(Nc2nccc(N(C)c3ccc4c(C)n(C)nc4c3)n2)cc1S(N)(=O)=O | enzyme activity, inhibitor | 0.3 µM | 16
CN1CC(Oc2cnc(C#N)cc2-c2ccn3nc(NC(=O)C4CC4)cc3c2)C1 | enzyme activity, inhibitor | 1 µM | 5
COc1cc2ncnc(Nc3ccc(Oc4ccccc4)c(C)c3C)c2cc1OC | enzyme activity, inhibitor | 1 µM | -1
O=C(Nc1ccc(OC(F)(F)F)cc1)Nc1cccc(C(=O)Nc2ccc3[nH]ncc3c2)c1 | enzyme activity, inhibitor, FRET | 1 µM | 69.2
CNCc1ccc(-c2cc(-c3nc(-c4ccc(S(=O)(=O)C(C)C)cc4)cnc3N)on2)cc1 | enzyme activity, inhibitor | 2 µM | 32
CNC(=O)c1cc(Oc2ccc(NC(=O)Nc3ccc(Cl)c(C(F)(F)F)c3)cc2)ccn1 | enzyme activity, inhibitor | 10 µM | 98
O=C(Nc1cccc(C(=O)Nc2ccc3[nH]ncc3c2)c1)Nc1cccc(C(F)(F)F)c1 | enzyme activity, inhibitor, FRET | 1 µM | 67.4
CC/C(=N\NC(=O)NCc1cccc(O)c1)c1ccc(O)c(C)c1O | enzyme activity, inhibitor | 0.1 µM | 3.3
O=C(Nc1ccc2[nH]ncc2c1)c1cccc(NC(=S)Nc2ccc(C(F)(F)F)cc2)c1 | enzyme activity, inhibitor, FRET | 1 µM | 58
CN(C)C1CCN(CC#Cc2nn(C3CCCC3)c3nc(NCc4ccccc4)ncc23)C1 (stereo not shown) | enzyme activity, inhibitor, FRET | 10 µM | 65
